# Assay results as given in ChEMBL document CHEMBL4130442, “Design, synthesis and structure-activity relationship studies of a focused library of pyrimidine moiety with anti-proliferative and anti-metastasis activities in triple negative breast cancer” (Eur J Med Chem, 2017).
# Active and inactive are the calls of the source. No cut-off for these calls is given here.
# What was measured:
# [1] = target: T1, Platelet-derived growth factor receptor beta (Homo sapiens, UniProt P09619); assay: Inhibition of PDGFRbeta in human MDA-MB-231 cells assessed as mTOR Ser2448 phosphorylation level at 2.5 uM incubated for 24 hrs in presence of control siRNA by Western blot relative to untreated control; type: cell-based
# T1 sequence (P09619 whole entry): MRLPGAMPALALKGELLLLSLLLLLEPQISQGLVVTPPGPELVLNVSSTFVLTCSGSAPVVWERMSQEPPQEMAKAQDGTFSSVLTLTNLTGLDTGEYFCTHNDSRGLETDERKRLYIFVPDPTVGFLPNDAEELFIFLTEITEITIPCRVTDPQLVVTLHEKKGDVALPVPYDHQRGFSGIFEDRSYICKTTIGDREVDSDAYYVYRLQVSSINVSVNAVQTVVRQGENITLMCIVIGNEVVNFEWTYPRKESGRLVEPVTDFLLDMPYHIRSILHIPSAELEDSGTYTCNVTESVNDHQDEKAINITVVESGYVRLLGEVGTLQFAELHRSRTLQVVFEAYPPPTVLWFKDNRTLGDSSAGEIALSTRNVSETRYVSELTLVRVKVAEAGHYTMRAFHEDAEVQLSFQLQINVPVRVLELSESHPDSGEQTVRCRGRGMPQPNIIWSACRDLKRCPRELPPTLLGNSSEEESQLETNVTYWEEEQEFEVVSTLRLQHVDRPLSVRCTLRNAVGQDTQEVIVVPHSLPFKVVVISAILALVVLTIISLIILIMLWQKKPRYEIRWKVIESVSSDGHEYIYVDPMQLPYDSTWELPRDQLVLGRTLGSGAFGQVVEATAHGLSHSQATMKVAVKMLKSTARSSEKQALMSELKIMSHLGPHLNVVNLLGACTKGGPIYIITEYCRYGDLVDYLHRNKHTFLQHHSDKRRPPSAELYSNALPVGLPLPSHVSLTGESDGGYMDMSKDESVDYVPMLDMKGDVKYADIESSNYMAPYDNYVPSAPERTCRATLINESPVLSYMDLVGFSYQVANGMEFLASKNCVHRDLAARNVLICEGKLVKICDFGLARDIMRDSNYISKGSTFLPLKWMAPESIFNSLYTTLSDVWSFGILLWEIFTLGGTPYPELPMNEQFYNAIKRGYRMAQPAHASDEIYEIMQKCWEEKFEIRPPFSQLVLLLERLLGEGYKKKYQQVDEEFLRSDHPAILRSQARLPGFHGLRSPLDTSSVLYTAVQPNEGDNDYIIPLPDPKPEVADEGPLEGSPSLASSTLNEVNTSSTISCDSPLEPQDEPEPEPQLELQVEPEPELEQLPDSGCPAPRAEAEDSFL
# Procedure, shortened: (§1)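 Cells were transfected with control or PDGFR-β siRNA, then treated with 2.5 μM compound for 24 h. PDGFR-β-AKT-ULK1 pathway phospho-proteins were assessed by western blot: lysis in Hepes pH 7.4 / Triton buffer, 10-15% SDS-PAGE, PVDF, ECL detection, β-actin as loading control.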
# [2] = target: T1, Platelet-derived growth factor receptor beta; assay: Inhibition of PDGFRbeta in human MDA-MB-231 cells assessed as PDGFRbeta Tyr740 phosphorylation level at 2.5 uM incubated for 24 hrs by Western blot relative to untreated control; type: cell-based
# Procedure, shortened: (§2)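 Cells were treated 24 h at several concentrations. Pooled adherent and floating cells were lysed in Hepes 50 mM pH 7.4 / 1% Triton X-100 buffer with vanadate, NaF, EDTA, PMSF, aprotinin and leupeptin. Equal protein was run on 10-15% SDS-PAGE and blotted to PVDF. PDGFR-β-AKT-ULK1 pathway phospho-proteins were probed and detected by ECL, with β-actin as loading control.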
# MDA-MB-231 [3] = assay: Induction of apoptosis in human MDA-MB-231 cells at 2.5 to 10 uM incubated for 24 hrs by Annexin V/propidium iodide staining based flow cytometry; type: functional, cell-based
# [4] = target: T1, Platelet-derived growth factor receptor beta; assay: Inhibition of PDGFRbeta in human MDA-MB-231 cells assessed as ULK Ser317 phosphorylation level at 5 uM incubated for 24 hrs by Western blot relative to untreated control; type: cell-based; procedure, shortened: as §2
# [5] = target: T1, Platelet-derived growth factor receptor beta; assay: Inhibition of PDGFRbeta in human MDA-MB-231 cells assessed as mTOR Ser2448 phosphorylation level at 2.5 uM incubated for 24 hrs in presence of PDGFRbeta siRNA by Western blot relative to untreated control; type: cell-based; procedure, shortened: as §1
# MDA-MB-231 [6] = assay: Activation of ERK in human MDA-MB-231 cells assessed as ERK Thr202/Tyr204 phosphorylation level at 2.5 to 10 uM incubated for 24 hrs by immunocytochemistry; type: cell-based
# Procedure, shortened: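 MDA-MB-231 cells (ATCC; DMEM, 10% FBS, 5% CO2) were treated, blocked in PBS with 1.5% goat serum, then given p-ERK antibody (1:200 in PBS with 1% BSA) overnight at 4 °C. TRITC-labelled secondary antibody followed for 1 h at room temperature. Nuclear fluorescence was read by microscopy.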
# [7] = target: T1, Platelet-derived growth factor receptor beta; assay: Inhibition of PDGFRbeta in human MDA-MB-231 cells assessed as Akt Ser473 phosphorylation level at 2.5 uM incubated for 24 hrs in presence of PDGFRbeta siRNA by Western blot relative to untreated control; type: cell-based; procedure, shortened: as §1
# MDA-MB-231 [8] = assay: Effect on total ERK1/2 protein level in human MDA-MB-231 cells at 5 uM incubated for 24 hrs in presence of PDGFRbeta siRNA by Western blot relative to untreated control; type: cell-based; conditions: mda-mb-231, 24 h
# MDA-MB-231 [9] = assay: Induction of autophagy in human MDA-MB-231 cells assessed as change in Beclin-1 protein level at 10 uM incubated for 24 hrs by Western blot method relative to untreated control; type: functional
# Procedure, shortened: (§3)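 MDA-MB-231 cells were exposed for 24 h. Adherent and floating cells were pooled and lysed for 1 h at 4 °C in 50 mM Hepes pH 7.4 with 1% Triton X-100, orthovanadate, NaF, EDTA, PMSF, aprotinin and leupeptin. After 12,000 rpm clearing, equal protein was run on 10-15% SDS-PAGE and blotted to PVDF. Detection used HRP-ECL, with β-actin as loading control and densitometric quantification.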
# [10] = target: T1, Platelet-derived growth factor receptor beta; assay: Inhibition of PDGFRbeta in human MDA-MB-231 cells assessed as ULK Ser555 phosphorylation level at 2.5 uM incubated for 24 hrs in absence of PDGFRbeta siRNA by Western blot relative to untreated control; type: cell-based; procedure, shortened: as §1
# MDA-MB-231 [11] = assay: Induction of autophagy in human MDA-MB-231 cells assessed as change in p62 protein level at 2.5 uM incubated for 24 hrs by Western blot method relative to untreated control; type: functional; procedure, shortened: as §3
# MDA-MB-231 [12] = assay: Induction of autophagy in human MDA-MB-231 cells assessed as change in LC3-2 protein level at 2.5 uM incubated for 24 hrs by Western blot method relative to untreated control; type: functional
# Procedure, shortened: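 MDA-MB-231 cells (ATCC; DMEM, 10% FBS, 5% CO2) were treated 24 h over a concentration series. Adherent and floating cells were pooled and lysed 1 h at 4 °C (50 mM Hepes pH 7.4, 1% Triton X-100, phosphatase/protease inhibitors). Equal protein was run on 10-15% SDS-PAGE, transferred to PVDF, probed for Beclin-1, p62 and LC3 with HRP/ECL detection, and normalised to β-actin.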
# [13] = target: T1, Platelet-derived growth factor receptor beta; assay: Inhibition of PDGFRbeta in human MDA-MB-231 cells assessed as ULK Ser555 phosphorylation level at 2.5 uM incubated for 24 hrs by Western blot relative to untreated control; type: cell-based; procedure, shortened: as §2
# MDA-MB-231 [14] = assay: Effect on total Ras protein level in human MDA-MB-231 cells at 5 uM incubated for 24 hrs by Western blot relative to untreated control; conditions: mda-mb-231, 24 h
# MDA-MB-231 [15] = assay: Effect on total Akt protein level in human MDA-MB-231 cells at 2.5 uM incubated for 24 hrs by Western blot relative to untreated control; type: ADME, cell-based; conditions: mda-mb-231, 24 h; procedure, shortened: as §3
# MDA-MB-231 [16] = assay: Effect on total ERK1/2 protein level in human MDA-MB-231 cells at 2.5 uM incubated for 24 hrs in presence of PDGFRbeta siRNA by Western blot relative to untreated control; type: cell-based; conditions: mda-mb-231, 24 h
compound,measurement,setting,value
COc1cccc(Nc2cc(N3CCN(C(=O)Nc4ccc(C(F)(F)F)cc4)CC3)ncn2)c1,fold change (FC),[1],0.26
same,fold change (FC),[2],1.2
same,Activity,MDA-MB-231 [3],Active
same,fold change (FC),[4],2.1
same,fold change (FC),[5],0.16
same,Activity,MDA-MB-231 [6],Active
same,fold change (FC),[7],0.52
same,fold change (FC),MDA-MB-231 [8],2
same,fold change (FC),MDA-MB-231 [9],3.2
same,fold change (FC),[10],3.67
same,fold change (FC),MDA-MB-231 [11],0.78
same,fold change (FC),MDA-MB-231 [12],2.5
same,fold change (FC),[13],4.5
same,fold change (FC),MDA-MB-231 [14],1.35
same,fold change (FC),MDA-MB-231 [15],0.89
same,fold change (FC),MDA-MB-231 [16],1.08
